pEC50, pKi: −log10 of the molar value. Active and inactive are the calls of the source. The calls are words filed in the database; no cut-off is given here.
Experiments:
[1] = Metabolic stability in mouse plasma assessed as esterase-mediated compound hydrolysis by measuring compound half life by HPLC analysis; type: ADME
How it was run: (§1)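 Compounds at 200 μM in mouse plasma, 37 °C, shaken at 100 rpm. Samples taken over time, diluted 1:4 in acetonitrile and centrifuged. Supernatant analysed by C18 reverse-phase HPLC with an acetonitrile/acidified water gradient and UV detection (204 and 230 nm). Half-life from exponential decay fit.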

[2] = molecular target: T1, Cannabinoid receptor 1 (Rattus norvegicus, UniProt P20272); experiment: Agonist activity at CB1 receptor in rat brain membranes assessed as reduction in forskolin-stimulated cAMP level measured from 3 data points after 30 mins; type: functional, cell membranes, Membrane
T1 sequence (P20272 whole entry): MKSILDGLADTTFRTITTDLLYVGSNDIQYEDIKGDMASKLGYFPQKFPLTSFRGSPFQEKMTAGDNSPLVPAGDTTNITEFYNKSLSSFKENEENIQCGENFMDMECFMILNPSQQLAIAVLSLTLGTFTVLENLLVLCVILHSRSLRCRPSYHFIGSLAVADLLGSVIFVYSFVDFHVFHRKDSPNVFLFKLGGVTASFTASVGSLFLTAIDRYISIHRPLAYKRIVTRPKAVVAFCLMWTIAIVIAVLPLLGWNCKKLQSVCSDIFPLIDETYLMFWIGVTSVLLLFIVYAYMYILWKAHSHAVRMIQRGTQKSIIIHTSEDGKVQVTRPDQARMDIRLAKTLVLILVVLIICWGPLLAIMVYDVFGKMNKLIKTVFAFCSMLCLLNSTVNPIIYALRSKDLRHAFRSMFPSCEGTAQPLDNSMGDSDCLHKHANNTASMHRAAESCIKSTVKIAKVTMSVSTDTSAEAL

[3] = molecular target: T1, Cannabinoid receptor 1; experiment: Agonist activity at CB1 receptor in rat brain membranes assessed as reduction in forskolin-stimulated cAMP level measured from 8 data points after 30 mins; type: functional, cell membranes, Membrane
[4] = system: Rattus norvegicus; experiment: Hypothermic activity in sc dosed Sprague-Dawley rat assessed as reduction in body temperature at 0.03 mg/kg, sc measured after 3 hrs post dose relative to baseline; type: functional, organism-based
[5] = system: Rattus norvegicus; experiment: Hypothermic activity in sc dosed Sprague-Dawley rat measured over 6 hrs post dose; type: functional
[6] = molecular target: Cannabinoid receptor 2 (Mus musculus, UniProt P47936); experiment: Displacement of [3H]CP-55,940 from mouse CB2 receptor expressed in HEK293 cells by scintillation counting method; type: cell-based
Chain of Cannabinoid receptor 2 (Mus musculus, UniProt P47936) (P47936 whole entry): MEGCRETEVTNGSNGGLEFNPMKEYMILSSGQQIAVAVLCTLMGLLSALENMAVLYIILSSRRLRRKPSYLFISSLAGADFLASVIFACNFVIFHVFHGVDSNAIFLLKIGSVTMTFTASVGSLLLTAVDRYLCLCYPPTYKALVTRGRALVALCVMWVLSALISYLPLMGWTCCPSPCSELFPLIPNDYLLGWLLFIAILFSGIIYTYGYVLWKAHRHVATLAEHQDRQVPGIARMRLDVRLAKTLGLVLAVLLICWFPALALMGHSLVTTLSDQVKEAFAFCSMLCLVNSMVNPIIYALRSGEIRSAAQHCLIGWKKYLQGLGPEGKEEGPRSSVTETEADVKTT
How it was run: (§2)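 Competition binding against [3H]CP-55,940. Membranes from rat brain (CB1) or from HEK293 cells expressing mouse or human CB2. IC50 from nonlinear regression, converted to Ki. Each experiment run in triplicate; Ki is the mean of three independent experiments.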

[7] = system: Rattus norvegicus; experiment: Hypothermic activity in sc dosed Sprague-Dawley rat assessed as reduction in body temperature at 0.1 mg/kg, sc measured over 6 hrs post dose relative to baseline; type: functional, organism-based
[8] = system: Rattus norvegicus; experiment: Hypothermic activity in sc dosed Sprague-Dawley rat assessed as reduction in body temperature at 0.03 mg/kg, sc measured after 6 hrs post dose relative to baseline; type: functional, organism-based
[9] = molecular target: Cannabinoid receptor 1 (Rattus norvegicus) (UniProt P20272); experiment: Agonist activity at CB1 receptor in rat brain membranes assessed as reduction in forskolin-stimulated cAMP level after 30 mins relative to CP-55,940; type: functional, cell membranes; conditions: Membrane
Chain of Cannabinoid receptor 1 (Rattus norvegicus) (P20272 whole entry): as the sequence (P20272 whole entry) above

[10] = molecular target: T1, Cannabinoid receptor 1; experiment: Displacement of [3H]CP-55,940 from CB1 receptor in rat brain membranes by scintillation counting method; type: cell membranes, Membrane; how it was run: as §2
[11] = molecular target: Cannabinoid receptor 2 (Homo sapiens, UniProt P34972); experiment: Displacement of [3H]CP-55,940 from human CB2 receptor expressed in HEK293 cells by scintillation counting method; type: cell-based; how it was run: as §2
Chain of Cannabinoid receptor 2 (Homo sapiens, UniProt P34972) (P34972 whole entry): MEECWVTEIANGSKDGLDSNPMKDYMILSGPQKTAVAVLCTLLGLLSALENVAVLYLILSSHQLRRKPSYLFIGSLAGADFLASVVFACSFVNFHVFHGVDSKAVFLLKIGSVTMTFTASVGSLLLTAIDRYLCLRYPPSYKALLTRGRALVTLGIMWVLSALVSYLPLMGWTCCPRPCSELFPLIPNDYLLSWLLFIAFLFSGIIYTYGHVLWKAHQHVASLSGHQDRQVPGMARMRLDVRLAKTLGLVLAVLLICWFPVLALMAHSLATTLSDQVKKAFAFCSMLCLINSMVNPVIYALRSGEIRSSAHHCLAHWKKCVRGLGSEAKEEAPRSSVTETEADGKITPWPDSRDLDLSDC

[12] = system: Rattus norvegicus; experiment: Hypothermic activity in sc dosed Sprague-Dawley rat assessed as reduction in body temperature at 0.3 mg/kg, sc measured after 12 hrs post dose relative to baseline; type: functional, organism-based
[13] = Metabolic stability in mouse plasma assessed as esterase-mediated compound hydrolysis measured within 5 hrs by HPLC analysis; type: ADME; how it was run: as §1

SMILES | t1/2 [1] | pEC50 [2] | pKi [6] | pKi [11] | other results
CC1=CC[C@@H]2[C@@H](C1)c1c(O)cc(CC(=O)OCCCCBr)cc1OC2(C)C | 1.7 min |  |  |  | 
CCOC(=O)C(C)(C)c1cc(O)c2c(c1)OC(C)(C)[C@@H]1CC=C(C)C[C@@H]21 |  | 8.00 to 9.00 |  |  | 
CC1=CC[C@@H]2[C@@H](C1)c1c(O)cc(C(C)(C)C(=O)OCCCC#N)cc1OC2(C)C | 46.5 min | > 9.00 | 9.10 |  | pEC50 [3]: 9.05; deltaT [4]: 2 °C; Activity [5]: Dose-dependent effect; ED50 [5]: 0.034 mg/kg; deltaT [7]: < 4.5 °C; Activity [8]: inactive; Emax [9]: 89%
CCCCOC(=O)C1(c2cc(O)c3c(c2)OC(C)(C)[C@@H]2CC=C(C)C[C@@H]32)CCC1 | 36.3 min | > 9.00 |  |  | 
CC1=CC[C@@H]2[C@@H](C1)c1c(O)cc(C(C)(C)C(=O)OCCBr)cc1OC2(C)C |  |  |  | 8.54 | pKi [10]: 8.11
CC1=CC[C@@H]2[C@@H](C1)c1c(O)cc(C(C)(C)C(=O)OCCCCC#N)cc1OC2(C)C | 40.4 min | 8.00 to 9.00 | 10.00 | 9.05 | 
CC1=CC[C@@H]2[C@@H](C1)c1c(O)cc(C(C)(C)C(=O)OCCCCn3ccnc3)cc1OC2(C)C | 392 min |  | 8.09 | 8.11 | 
CC1=CC[C@@H]2[C@@H](C1)c1c(O)cc(C3(C(=O)OCCCCC#N)CCC3)cc1OC2(C)C | 115 min | 8.00 to 9.00 |  |  | 
CC1=CC[C@@H]2[C@@H](C1)c1c(O)cc(C(C)(C)C(=O)OCCCBr)cc1OC2(C)C |  |  |  | 9.15 | 
CC1=CC[C@@H]2[C@@H](C1)c1c(O)cc(C(C)(C)C(=O)OCCCn3ccnc3)cc1OC2(C)C | 271 min | 8.00 to 9.00 | 8.68 | 8.89 | 
CC1=CC[C@@H]2[C@@H](C1)c1c(O)cc(C3(C(=O)OCCCCBr)CCC3)cc1OC2(C)C | 47.9 min |  |  |  | 
CC1=CC[C@@H]2[C@@H](C1)c1c(O)cc(C(C)(C)C(=O)OCCCCBr)cc1OC2(C)C | 12.9 min |  | 9.05 | 9.10 | pKi [10]: 8.92
CC1=CC[C@@H]2[C@@H](C1)c1c(O)cc(C(C)(C)CO)cc1OC2(C)C |  |  | < 5.00 | < 5.00 | 
CCCSC(=O)C(C)(C)c1cc(O)c2c(c1)OC(C)(C)[C@@H]1CC=C(C)C[C@@H]21 | 312 min |  | 9.10 | 9.15 | pKi [10]: 9.30
COC(=O)C(C)(C)c1cc(O)c2c(c1)OC(C)(C)[C@@H]1CC=C(C)C[C@@H]21 |  |  | 7.43 | 7.46 | 
CC1=CC[C@@H]2[C@@H](C1)c1c(O)cc(C(C)(C)C(=O)OCCCCCBr)cc1OC2(C)C |  |  | 8.96 | 9.22 | pKi [10]: 8.92
CCCCOC(=O)C(C)(C)c1cc(O)c2c(c1)OC(C)(C)[C@@H]1CC=C(C)C[C@@H]21 | 12.4 min | > 9.00 |  |  | ED50 [5]: 0.37 mg/kg; Activity [12]: Active
CCCCOC(=O)Cc1cc(O)c2c(c1)OC(C)(C)[C@@H]1CC=C(C)C[C@@H]21 | 0.7 min |  |  |  | 
CC1=CC[C@@H]2[C@@H](C1)c1c(O)cc(CC(=O)OCCCCC#N)cc1OC2(C)C | 3.2 min | 7.00 to 8.00 |  |  | 
CCCCC(=O)OCC(C)(C)c1cc(O)c2c(c1)OC(C)(C)[C@@H]1CC=C(C)C[C@@H]21 | 9.5 min |  | 8.92 | 9.00 | pKi [10]: 9.30
CCCCCNC(=O)C(C)(C)c1cc(O)c2c(c1)OC(C)(C)[C@@H]1CC=C(C)C[C@@H]21 |  | 8.00 to 9.00 |  |  | Stability [13]: Stable

Source: ChEMBL document CHEMBL4000142, “Probing the carboxyester side chain in controlled deactivation (-)-δ(8)-tetrahydrocannabinols” (J Med Chem, 2015)
